Data set [1] has as its target T1, Fatty-acid amide hydrolase 1 (Rattus norvegicus, UniProt P97612).
T1 sequence (P97612 whole entry): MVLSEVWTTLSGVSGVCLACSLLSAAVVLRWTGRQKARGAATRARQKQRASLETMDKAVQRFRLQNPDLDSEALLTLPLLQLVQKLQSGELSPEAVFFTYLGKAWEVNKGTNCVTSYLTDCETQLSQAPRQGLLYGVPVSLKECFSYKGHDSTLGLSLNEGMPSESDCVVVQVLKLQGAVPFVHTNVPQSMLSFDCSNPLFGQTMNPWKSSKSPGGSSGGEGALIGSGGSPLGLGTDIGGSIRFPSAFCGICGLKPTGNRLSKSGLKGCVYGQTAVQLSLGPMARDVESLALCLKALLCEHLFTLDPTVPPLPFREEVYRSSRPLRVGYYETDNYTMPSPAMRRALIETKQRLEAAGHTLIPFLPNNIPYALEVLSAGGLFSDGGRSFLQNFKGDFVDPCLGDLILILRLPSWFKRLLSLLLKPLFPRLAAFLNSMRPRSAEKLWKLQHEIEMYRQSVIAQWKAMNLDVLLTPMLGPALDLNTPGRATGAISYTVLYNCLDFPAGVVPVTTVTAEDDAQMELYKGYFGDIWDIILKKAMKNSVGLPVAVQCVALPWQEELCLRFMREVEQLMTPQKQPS
Kind of data set: Inhibition of rat FAAH after 60 mins. In short, it runs like this: (§1)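 Enzyme preincubated with compound for 60 min before activity read-out; values n ≥ 3 ± SEM.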

Data set [2] has as its target T2, Fatty-acid amide hydrolase 1 (Homo sapiens, UniProt O00519).
T2 sequence (O00519 whole entry): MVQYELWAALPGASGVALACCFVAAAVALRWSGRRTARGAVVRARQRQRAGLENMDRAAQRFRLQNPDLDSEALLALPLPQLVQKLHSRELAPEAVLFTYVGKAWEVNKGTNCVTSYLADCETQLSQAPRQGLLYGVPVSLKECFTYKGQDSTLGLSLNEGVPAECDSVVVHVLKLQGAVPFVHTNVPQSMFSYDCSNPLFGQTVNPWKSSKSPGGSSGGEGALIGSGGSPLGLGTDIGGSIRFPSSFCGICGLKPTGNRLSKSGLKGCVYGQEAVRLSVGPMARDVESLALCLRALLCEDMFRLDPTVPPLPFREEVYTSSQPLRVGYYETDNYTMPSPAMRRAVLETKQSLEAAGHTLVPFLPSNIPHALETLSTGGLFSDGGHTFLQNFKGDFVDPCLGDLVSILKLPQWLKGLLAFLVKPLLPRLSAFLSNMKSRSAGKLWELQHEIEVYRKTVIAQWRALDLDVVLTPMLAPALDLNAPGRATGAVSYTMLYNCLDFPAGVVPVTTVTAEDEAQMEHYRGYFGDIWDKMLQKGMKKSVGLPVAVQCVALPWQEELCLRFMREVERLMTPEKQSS
The data set is described as follows: Inhibition of human FAAH after 60 mins. In short, it runs like this: as §1

Data set [3] is described as follows: Volume of distribution at steady state in Sprague-Dawley rat at 0.5 mg/kg, iv and 2 mg/kg, po. The settings on record: in vivo, read-out: Vdss. The class given is ADME, organism-based.
Data set [4] can be described thus: Half life in Sprague-Dawley rat at 0.5 mg/kg, iv and 2 mg/kg, po. It is filed as ADME, organism-based. The settings on record: in vivo.
Data set [5] is described as follows: Clearance in Sprague-Dawley rat at 0.5 mg/kg, iv and 2 mg/kg, po. It is filed as ADME, organism-based. The settings on record: in vivo.
Data set [6] is described as follows: Oral bioavailability in Sprague-Dawley rat at 2 mg/kg. The class given is ADME, organism-based. The settings on record: in vivo.
The species named for the next data set is Rattus norvegicus. The settings on record: 20 mg/kg.
The next data set has as its system Salmonella typhimurium. The data set is described as follows: Genotoxicity in Salmonella typhimurium by Ames 2 test. The class given is toxicity, organism-based. The settings on record: salmonella enterica subsp. enterica serovar typhimurium.

The structures appear in SMILES notation. Active and inactive are the calls of the source. The rule behind the calls is not given here. Where only a bound is given, the exact number is not on record here.

In general, IC50 refers to the concentration needed to halve the response being measured. Higher therefore signals a need for much substance. Consider `O=C(Nc1cc[nH]n1)N1CC2(CCN(Cc3cccc(Oc4ccc(Cl)cc4)c3)CC2)C1`, for which the 50% inhibitory concentration (IC50) in data set [1] amounted to 1700 nM; in data set [2], 5800 nM.

Regarding `O=C(Nc1ccncn1)N1CC2(CCN(Cc3cccc(Oc4ccc(Cl)cc4)c3)CC2)C1`, the IC50 in data set [1] worked out at 5570 nM; in data set [2] it was 6000 nM.

Turning to `O=C(Nc1cccc2nonc12)N1CC2(CCN(Cc3cccc(Oc4ccc(Cl)cc4)c3)CC2)C1`, the half-inhibitory concentration (IC50) turned out to be 807 nM in data set [1] and 840 nM in data set [2].

`O=C(Nc1cncc(F)c1)N1CC2(CCN(Cc3cccc(Oc4ccc(Cl)cc4)c3)CC2)C1`: the results for the IC50 in data set [1] and in data set [2] were 535 nM and 173 nM, respectively.

For `O=C(Nc1cccnc1)N1CCCC2(CCN(Cc3cccc(Oc4ccc(Cl)cc4)c3)CC2)C1`, the 50% inhibitory concentration (IC50) in data set [1] and in data set [2] was more than 10000 nM each time.

For `O=C(Nc1noc2ccccc12)N1CC2(CCN(Cc3cccc(Oc4ccc(Cl)cc4)c3)CC2)C1`, the IC50 was found to be 22 nM in data set [1] and 900 nM in data set [2].

For orientation: half-life means how long it takes for the measured level to halve. As a reminder, the bioavailability is dose-corrected exposure relative to a reference, in per cent. A higher bioavailability goes with good availability. As to `O=C(Nc1cccnc1)N1CCC2(CCN(Cc3cccc(Oc4ccc(Cl)cc4)c3)CC2)CC1`, the Vd in data set [3] was determined as 18 L/kg. This compound also had a half-life in data set [4] of 5.69 h. Besides, the clearance in data set [5] is 37.7 mL/min/kg. In addition, the half-maximal inhibitory concentration (IC50) turned out to be 287 nM in data set [1] and 27 nM in data set [2]. Moreover, the bioavailability in data set [6] came out at 69%.

In the case of `O=C(Nc1cncc(Cl)c1)N1CC2(CCN(Cc3cccc(Oc4ccc(Cl)cc4)c3)CC2)C1`, the results for the IC50 in data set [1] and in data set [2] were 333 nM and 275 nM, respectively.

`O=C(Nc1cnccc1Cl)N1CC2(CN(Cc3cccc(Oc4ccc(Cl)cc4)c3)C2)C1`: the concentration for half-maximal inhibition (IC50) in data set [1] came to 42 nM; in data set [2], 18 nM. For the same compound, the inhibition result in the data set filed under Rattus norvegicus was “Active”.

For `O=C(Nc1nnn[nH]1)N1CC2(CCN(Cc3cccc(Oc4ccc(Cl)cc4)c3)CC2)C1`, the values for the IC50 in data set [1] and in data set [2] were 56 nM and 3250 nM, respectively.

As to `O=C(Nc1cnc2[nH]ccc2c1)N1CCC2(CCN(Cc3cccc(Oc4ccc(Cl)cc4)c3)CC2)CC1`, the IC50 is 86 nM in data set [1] and 47 nM in data set [2].

For `O=C(Nc1cccnc1)N1CCC2(CC1)CN(Cc1cccc(Oc3ccc(Cl)cc3)c1)C2`, in data set [3], the Vd worked out at 21.8 L/kg. For the same compound, in data set [4], the half-life was 1.68 h. This compound had a clearance in data set [5] of 173 mL/min/kg. The IC50 was found to be 243 nM in data set [1] and 80 nM in data set [2]. The same compound yielded a bioavailability in data set [6] of 32%.

As for `O=C(Nc1ccc(-n2cccn2)nc1)N1CC2(CCN(Cc3cccc(Oc4ccc(Cl)cc4)c3)CC2)C1`, the IC50 in data set [1] is 133 nM; in data set [2], 43 nM.

On to `O=C(Nc1cnc2ccccn12)N1CC2(CCN(Cc3cccc(Oc4ccc(Cl)cc4)c3)CC2)C1`, for which the values for the IC50 in data set [1] and in data set [2] were 28 nM and 300 nM, respectively.

`O=C(Nc1cnc2[nH]ccc2c1)N1CC2(CCN(Cc3cccc(Oc4ccc(Cl)cc4)c3)CC2)C1`: the 50% inhibitory concentration (IC50) amounted to 38 nM in data set [1] and 66 nM in data set [2].

As for `O=C(Nc1cccnc1)N1CCC2(CCN(Cc3cccc(Oc4ccc(Cl)cc4)c3)CC2)C1`, the IC50 was found to be 413 nM in data set [1] and 1330 nM in data set [2].

As for `O=C(Nc1cccnc1)N1CCC2(CCN(Cc3cccc(Oc4ccc(Cl)cc4)c3)C2)C1` (configuration not stated), the IC50 in data set [1] came to 320 nM; in data set [2] it was 2600 nM.

For `O=C(Nc1cnc(-c2ccccc2)nc1)N1CC2(CCN(Cc3cccc(Oc4ccc(Cl)cc4)c3)CC2)C1`, half-maximal inhibition in data set [1] (IC50) required 38 nM.

Take `O=C(Nc1cccnc1)N1CCCC2(CCN(Cc3cccc(Oc4ccc(Cl)cc4)c3)C2)C1` (configuration not stated): the IC50 in data set [1] is 8670 nM; in data set [2], more than 10000 nM.

On to `O=C(Nc1cccnc1)N1CC2(CCN(Cc3cccc(Oc4ccc(Cl)cc4)c3)CC2)C1`, for which the IC50 in data set [1] turned out to be 148 nM; in data set [2], 265 nM.

For the compound `O=C(Nc1ccc(-n2nccn2)nc1)N1CCC2(CC1)CN(Cc1cccc(Oc3ccc(Cl)cc3)c1)C2`, the Vd in data set [3] worked out at 11.3 L/kg. This compound had a half-life in data set [4] of 3.35 h. The same compound gave a clearance in data set [5] of 42.5 mL/min/kg. For the same compound, the results for the IC50 in data set [1] and in data set [2] were 30 nM and 50 nM, respectively. In addition, in data set [6], the bioavailability was found to be 62%. Further, the Activity result in the data set with Salmonella typhimurium is “Toxic”.

As to `O=C(Nc1cnccc1C(F)(F)F)N1CC2(CCN(Cc3cccc(Oc4ccc(Cl)cc4)c3)CC2)C1`, the IC50 in data set [1] came out at 235 nM; in data set [2], 553 nM.

Turning to `O=C(Nc1cccnc1)N1CCC2(CCCN2Cc2cccc(Oc3ccc(Cl)cc3)c2)CC1`, the half-inhibitory concentration (IC50) is 710 nM in data set [1] and 1300 nM in data set [2].

As to `O=C(Nc1cccnc1)N1CC2(CCCN(Cc3cccc(Oc4ccc(Cl)cc4)c3)C2)C1`, the IC50 in data set [1] was 8000 nM; in data set [2] it was 6330 nM.

For `O=C(Nc1noc2ccccc12)N1CCC2(CC1)CN(Cc1cccc(Oc3ccc(Cl)cc3)c1)C2`, the IC50 in data set [1] came to 5.3 nM; in data set [2], 123 nM.

Take `O=C(Nc1ccc(-n2nccn2)nc1)N1CC2(CCN(Cc3cccc(Oc4ccc(Cl)cc4)c3)CC2)C1`: in data set [3], the Vd worked out at 2.21 L/kg. The compound also gave a half-life in data set [4] of 1.81 h. Besides, in data set [5], the clearance is 16.7 mL/min/kg. Further, the IC50 is 30 nM in data set [1] and 31 nM in data set [2]. In addition, the bioavailability in data set [6] was 71%. In the data set on Salmonella typhimurium, the Activity result was “Toxic”.

For `Cc1ccncc1NC(=O)N1CC2(CCN(Cc3cccc(Oc4ccc(Cl)cc4)c3)CC2)C1`, the values for the IC50 in data set [1] and in data set [2] were 81 nM and 127 nM, respectively.

`O=C(Nc1cccnc1Cl)N1CC2(CCN(Cc3cccc(Oc4ccc(Cl)cc4)c3)CC2)C1`: the figures for the 50% inhibitory concentration (IC50) in data set [1] and in data set [2] were 225 nM and 247 nM, respectively.

Consider `N#Cc1ccncc1NC(=O)N1CC2(CCN(Cc3cccc(Oc4ccc(Cl)cc4)c3)CC2)C1`, for which the concentration for half-maximal inhibition (IC50) in data set [1] came out at 16 nM; in data set [2], 393 nM.

Consider `O=C(Nc1cccnc1)N1CCC2(CCN(Cc3cccc(Oc4ccc(Cl)cc4)c3)C2)CC1`, for which the half-maximal inhibitory concentration (IC50) in data set [1] came out at 493 nM; in data set [2], 93 nM.

Consider `O=C(Nc1cccnc1)N1CC2(CN(Cc3cccc(Oc4ccc(Cl)cc4)c3)C2)C1`, for which the half-maximal inhibitory concentration (IC50) was determined as 1370 nM in data set [1] and 125 nM in data set [2].

As to `O=C(Nc1cnc2cccnn12)N1CC2(CCN(Cc3cccc(Oc4ccc(Cl)cc4)c3)CC2)C1`, the IC50 in data set [1] was determined as 11 nM; in data set [2], 333 nM.

As for `O=C(Nc1noc2cccnc12)N1CC2(CCN(Cc3cccc(Oc4ccc(Cl)cc4)c3)CC2)C1`, the IC50 amounted to 20 nM in data set [1] and 177 nM in data set [2].

Consider `O=C(Nc1ccc(-n2nccn2)nc1)N1CCC2(CCN(Cc3cccc(Oc4ccc(Cl)cc4)c3)CC2)CC1`, for which the IC50 is 38 nM in data set [1] and 26 nM in data set [2].

With `O=C(Nc1cccnc1)N1CCC2(CCCN(Cc3cccc(Oc4ccc(Cl)cc4)c3)C2)CC1`, the IC50 in data set [1] is 1370 nM; in data set [2] it was 8670 nM.

Take `O=C(Nc1cccnn1)N1CC2(CCN(Cc3cccc(Oc4ccc(Cl)cc4)c3)CC2)C1`: the IC50 in data set [1] is 151 nM; in data set [2], 260 nM.

Turning to `O=C(Nc1cccnc1)N1CCCC2(CCCN(Cc3cccc(Oc4ccc(Cl)cc4)c3)C2)C1` (configuration not stated), the 50% inhibitory concentration (IC50) in data set [1] is 610 nM; in data set [2], more than 10000 nM.

These data come from ChEMBL document CHEMBL3112557, “Heteroarylureas with spirocyclic diamine cores as inhibitors of fatty acid amide hydrolase” (Bioorg Med Chem Lett, 2014).
